Test results published in ChEMBL document CHEMBL1135918, “Gold(III) complexes with bipyridyl ligands: solution chemistry, cytotoxicity, and DNA binding properties” (J Med Chem, 2002).

Experiments:
Format in all cases: functional, cell-based
A2780 [1] = assay: Inhibitory effect of Gold(III) complex, [Au(bipy)-(OH)2]-[PF6] on growth of cisplatin-resistant A2780/R human tumor cell lines
Outline: (§1)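 Human ovarian carcinoma cells (A2780/S; A2780/R derived from it by repeated 1 h weekly exposure to 50 µM; SKOV3) grown exponentially in RPMI1640 with 10% FCS and antibiotics at 37 °C, 5% CO2. Drugs dissolved in sterile bidistilled water, 72 h exposure, growth measured by sulforhodamine B assay. IC50 is the concentration inhibiting growth by 50% versus control.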

A2780 [2] = assay: Inhibitory effect of Gold(III) complex, [Au(bipy)-(OH)2]-[PF6] on growth of cisplatin-sensitive A2780/S human tumor cell lines; outline: as §1
CCRF-CEM [3] = assay: Inhibitory effect of Gold(III) complex, [Au(bipy)-(OH)2]-[PF6] on growth of cisplatin-resistant CCRF-CEM/R human tumor cell lines
Outline: (§2)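 Human T-lymphoblastoid leukemia CCRF-CEM/S cells, and CCRF-CEM/R cells selected by continuous exposure to rising cisplatin and kept in 10 µM cisplatin. Exponentially growing cells in RPMI1640 with 10% FCS and antibiotics at 37 °C, 5% CO2. Water-dissolved drugs applied for 72 h, growth read by Coulter counter cell counting. IC50 is 50% growth inhibition versus control.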

CCRF-CEM [4] = assay: Inhibitory effect of Gold(III) complex, [Au(bipy)-(OH)2]-[PF6] on growth of cisplatin-sensitive CCRF-CEM/S human tumor cell lines; outline: as §2
SK-OV-3 [5] = assay: Inhibitory effect of Gold(III) complex, [Au(bipy)-(OH)2]-[PF6] on growth of cisplatin-resistant SKOV3 human tumor cell lines; outline: as §1
A2780 [6] = assay: Inhibitory effect of Gold(III) complex, [Au(bipy-H)(OH)]-[PF6] on growth of cisplatin-resistant A2780/R human tumor cell lines; outline: as §1
A2780 [7] = assay: Inhibitory effect of Gold(III) complex, [Au(bipy-H)(OH)]-[PF6] on growth of cisplatin-sensitive A2780/S human tumor cell lines; outline: as §1
CCRF-CEM [8] = assay: Inhibitory effect of Gold(III) complex, [Au(bipy-H)(OH)]-[PF6] on growth of cisplatin-resistant CCRF-CEM/R human tumor cell lines; outline: as §2
CCRF-CEM [9] = assay: Inhibitory effect of Gold(III) complex, [Au(bipy-H)(OH)]-[PF6] on growth of cisplatin-sensitive CCRF-CEM/S human tumor cell lines; outline: as §2
SK-OV-3 [10] = assay: Inhibitory effect of Gold(III) complex, [Au(bipy-H)(OH)]-[PF6] on growth of cisplatin-resistant SKOV3 human tumor cell lines; outline: as §1
A2780 [11] = assay: Inhibitory effect of Gold(III) complex, 2,2' bipy on growth of cisplatin-resistant A2780/R human tumor cell lines; outline: as §1
A2780 [12] = assay: Inhibitory effect of Gold(III) complex, 2,2' bipy on growth of cisplatin-sensitive A2780/S human tumor cell lines; outline: as §1
CCRF-CEM [13] = assay: Inhibitory effect of Gold(III) complex, 2,2' bipy on growth of cisplatin-resistant CCRF-CEM/R human tumor cell lines; outline: as §2
CCRF-CEM [14] = assay: Inhibitory effect of Gold(III) complex, 2,2' bipy on growth of cisplatin-sensitive CCRF-CEM/S human tumor cell lines; outline: as §2
SK-OV-3 [15] = assay: Inhibitory effect of Gold(III) complex, 2,2' bipy on growth of cisplatin-resistant SKOV3 human tumor cell lines; outline: as §1
A2780 [16] = assay: Inhibitory effect of Gold(III) complex, CDDP on growth of cisplatin-resistant A2780/R human tumor cell lines; outline: as §1
A2780 [17] = assay: Inhibitory effect of Gold(III) complex, CDDP on growth of cisplatin-sensitive A2780/S human tumor cell lines; outline: as §1
CCRF-CEM [18] = assay: Inhibitory effect of Gold(III) complex, CDDP on growth of cisplatin-resistant CCRF-CEM/R human tumor cell lines; outline: as §2
CCRF-CEM [19] = assay: Inhibitory effect of Gold(III) complex, CDDP on growth of cisplatin-sensitive CCRF-CEM/S human tumor cell lines; outline: as §2
SK-OV-3 [20] = assay: Inhibitory effect of Gold(III) complex, CDDP on growth of cisplatin-resistant SKOV3 human tumor cell lines; outline: as §1

pyrido[1',2':3,4]imidazo[1,5-a]pyridinediium-6,6-diol(gold(III)complex) with Phosphorous hexa fluoride
IC50 (A2780 [1]): 24.1 µM
IC50 (A2780 [2]): 8.8 µM
IC50 (CCRF-CEM [3]): 58.6 µM
IC50 (CCRF-CEM [4]): 52.9 µM
IC50 (SK-OV-3 [5]): 34.4 µM

8,8-dimethyl-8,12b-dihydro-7b,12c-diazoniabenzo[a]aceanthrylen-12b-ol(gold(III)complex) with Phosphorous hexa fluoride
IC50 (A2780 [6]): 8.2 µM
IC50 (A2780 [7]): 3.3 µM
IC50 (CCRF-CEM [8]): 51.2 µM
IC50 (CCRF-CEM [9]): 11.9 µM
IC50 (SK-OV-3 [10]): 13.3 µM

c1ccc(-c2ccccn2)nc1 [DIPYRIDYL]
IC50 (A2780 [11]): 44.8 µM
IC50 (A2780 [12]): > 20 µM
IC50 (CCRF-CEM [13]): 61.7 µM
IC50 (CCRF-CEM [14]): 51.9 µM
IC50 (SK-OV-3 [15]): 41.3 µM

CISPLATIN
IC50 (A2780 [16]): 15.3 µM
IC50 (A2780 [17]): 1.3 µM
IC50 (CCRF-CEM [18]): 14.1 µM
IC50 (CCRF-CEM [19]): 1 µM
IC50 (SK-OV-3 [20]): 21.6 µM
